Assay outcomes deposited in PubChem by several laboratories.
AHR act: human AHR activation; actives 2.5% (n = 320,000); P35869; activation, % at 5 µM; AID 2796; AHR-responsive luciferase reporter cells, luminescence; in the data active = activation above about 47%
procasp3 activ: procaspase-3 (human) activation; P42574; recombinant procaspase-3 D3A, Ac-DEVD-pNA absorbance 405 nm; activation, % at 8.5 µM; actives 0.11% (n = 330,000); AID 463141;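 active = activation above the mean of all tested compounds plus 3 SD, cut at about 21% in these data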
Target sequence (P42574 whole entry D9A/D28A/D175A): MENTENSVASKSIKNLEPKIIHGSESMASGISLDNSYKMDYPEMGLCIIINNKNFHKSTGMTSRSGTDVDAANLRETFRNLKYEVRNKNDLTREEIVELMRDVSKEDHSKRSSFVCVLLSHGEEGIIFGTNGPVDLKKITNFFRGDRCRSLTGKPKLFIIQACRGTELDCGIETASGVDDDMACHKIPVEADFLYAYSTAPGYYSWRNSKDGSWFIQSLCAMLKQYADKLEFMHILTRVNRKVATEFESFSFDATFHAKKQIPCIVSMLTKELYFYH
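Technique: 405 nm absorbance of p-nitroaniline, reads at 0 and 120 min; Test system: Procaspase-3 D3A mutant; Incubation: 1 h enzyme-compound preincubation, then 2 h substrate reaction, 25 °C; Repeats: singlicate, each compound tested once; Benchmarks: low control DMSO wells, high control DMSO plus 5 µM PC-3 D3A.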
PolyA inhibitor: inhibitors of polyadenylation in S. cerevisiae; S. cerevisiae SKY197-pL101 polyadenylation reporter, beta-gal luminescence; efflux-impaired pdr1/pdr3 knockout yeast; score 100 = 6 SD above DMSO; activity score, % at 12 µM; AID 1875; actives 0.02% (n = 300,000);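 active = lowest replicate activity score at least 50, where 100 means six control SD above control mean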;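 note: yeast exposed to compound for 9 h at 30 °C; higher score means more reporter readthrough which indicates perturbed polyadenylation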
proCasp7 act: counter-screen for procaspase-3 activators: activators of human procaspase-7. activation, % at 8.5 µM. P55210. actives 0.093% (n = 330,000). recombinant procaspase-7, Ac-DEVD-pNA absorbance 405 nm; D23A/D198A/D206A triple mutant, cannot self-cleave; scale: DMSO 0, 5 µM enzyme 100;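 active = percent activation above the screen-wide mean plus 3 SD, cut at about 25% in these data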
Target sequence (P55210 whole entry D23A/D198A/D206A): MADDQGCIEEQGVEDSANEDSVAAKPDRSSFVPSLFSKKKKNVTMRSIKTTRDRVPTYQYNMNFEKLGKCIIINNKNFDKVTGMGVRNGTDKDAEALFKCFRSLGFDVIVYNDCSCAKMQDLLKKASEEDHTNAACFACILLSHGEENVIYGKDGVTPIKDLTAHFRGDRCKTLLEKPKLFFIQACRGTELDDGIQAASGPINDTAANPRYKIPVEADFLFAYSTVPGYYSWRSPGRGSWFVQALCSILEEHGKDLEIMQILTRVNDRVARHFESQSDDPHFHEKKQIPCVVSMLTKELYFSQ
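System: Procaspase-7 triple mutant (PC-7 D3A); measure: % activation from two-timepoint absorbance difference, scaled to controls; times: 1 h compound preincubation, 2 h substrate cleavage, 25 °C; also added: Ac-DEVD-pNA substrate, 400 µM as added; measured by: Epi-absorbance of released pNA at 405 nm, two timepoints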
PC3 D3A act: activates human procaspase-3, dual activator counter-screen; shares compounds with proCasp7 act; recombinant PC-3 D3A, Ac-DEVD-pNA absorbance 405 nm; aspartates 9, 28, 175 changed to alanine; 100% = enzyme control; activation, % at 8.5 µM; 290 tested, under 10 active;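 active = mean percent activation across triplicates above a set limit taken from the earlier primary procaspase-3 screen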
Procasp7 act: procaspase-7 (human) activation, dual activator confirmation; shares compounds with proCasp7 act; recombinant procaspase-7, Ac-DEVD-pNA absorbance 405 nm; D23A/D198A/D206A mutant that cannot self-cleave; activation, % at 8.5 µM; 290 tested, under 10 active;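 active = mean activation above a set limit carried over from the earlier primary screen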
Of the large screens only hits and unclear results are named; the others gave an inactive call (follow-up assays come after a bar, where shown). Shown are actives, neighbours in structure and some others; about 2.6% of the full set was active somewhere.

CC(C)c1ccc(N=Cc2c(O)c3ccccc3oc2=O)cc1	procasp3 activ 21.8, proCasp7 act 29.8 | PC3 D3A act inactive | Procasp7 act inactive
COc1ccccc1N(CCN1C(=O)c2cccc3cccc(c23)C1=O)C(=O)c1ccncc1	none
CCOc1ccc(N2C(=O)CC(Cc3ccc(Br)cc3)C2=O)cc1 (stereo not given)	proCasp7 act 80.9 | PC3 D3A act inactive | Procasp7 act inactive
O=C(Nc1ccc(Cl)c([N+](=O)[O-])c1)Nc1nc2ccccc2s1	none
O=C(Nc1cccc(-c2nc3cccnc3s2)c1)c1cccnc1Cl	none
Cc1[nH]nc2c1C(c1c[nH]c3ccccc13)C(C#N)=C(N)O2 (stereo not given)	proCasp7 act 29.4 | PC3 D3A act inactive | Procasp7 act inactive
O=C(COC(=O)c1ccc(Br)cc1)NCc1ccccc1	none
COc1ccc(OCCN(C)C(=O)c2cccc(S(=O)(=O)N(C)c3ccccc3)c2)cc1	none (no result: PolyA inhibitor)
Cc1cccc(C(=O)NC(=S)NNC(=O)c2cccs2)c1	none
Nc1ncc(-n2cncn2)c(-c2ccc(Cl)cc2)n1	none
Cc1ccc(NC(=O)CCNS(=O)(=O)c2ccc3c(c2)CCC(=O)N3)cc1	none
Cc1ccc(Oc2nc3c(C)cccn3c(=O)c2/C=C(\C#N)C(N)=O)cc1	procasp3 activ 22.2, proCasp7 act 45.6 | PC3 D3A act inactive | Procasp7 act inactive
NS(=O)(=O)c1ccc(N2N=C(c3ccccc3)CC2c2ccccc2Br)cc1 (stereo not given)	procasp3 activ 26.1, proCasp7 act 68.1 (no result: AHR act, PolyA inhibitor) | PC3 D3A act inactive | Procasp7 act inactive
COc1ccc(-c2csc3nc(-c4cccnc4)nc(Cl)c23)cc1OC	none
CC1=NN(C(N)=S)C(=O)C1N=Nc1ccc(S(N)(=O)=O)cc1 (stereo not given)	none
C=Cc1ccc(Cn2nc(-c3ccc(C)cc3)ccc2=O)cc1	none
O=C(NCCCN1CCOCC1)c1ccc(/C=C2\Oc3ccccc3N(Cc3ccccc3F)C2=O)cc1	procasp3 activ 22.3, proCasp7 act 49.6 | PC3 D3A act inactive | Procasp7 act inactive
c1ccc(C2=NN(c3ccccc3)CC2)cc1	procasp3 activ 36.5, proCasp7 act 38.7 | PC3 D3A act inactive | Procasp7 act inactive
CCOc1ccccc1N=Cc1c(O)c2ccccc2oc1=O	proCasp7 act 34.7 | PC3 D3A act inactive | Procasp7 act inactive
COc1cc(OC)cc(C(=O)N/N=C\c2ccoc2)c1	none
CC(C)OC(=O)CC(=O)CSc1nc2c(cc1C#N)CCCCC2	proCasp7 act 37.2 | PC3 D3A act inactive | Procasp7 act inactive
O=C(NCCN1CCOCC1)C(=O)c1c[nH]c2ccccc12	proCasp7 act 30.4 | PC3 D3A act inactive | Procasp7 act inactive
CCC(C)NC(=O)CSc1ccc(NC(C)=O)cc1 (stereo not given)	proCasp7 act 39.1 | PC3 D3A act inactive | Procasp7 act inactive
COC(=O)C1=C(C)NC(C)=C(C(=O)OC)C1C(=O)OCCN1C(=O)c2ccccc2C1=O	proCasp7 act 44.4 | PC3 D3A act inactive | Procasp7 act inactive
COc1cc(NC(=O)c2cc([N+](=O)[O-])ccc2NC(=O)CNC2CCCCC2)cc(OC)c1	none
CCN1CCN(CCCNC(=O)c2ccc(/C=C3/Oc4ccccc4N(Cc4cccc(C)c4)C3=O)cc2)CC1	proCasp7 act 27.5 | PC3 D3A act inactive | Procasp7 act inactive
CN(C)c1ccc(S(=O)(=O)N2CCCCC2)cc1NC(=O)CN1C(=O)NC2(CCCC2)C1=O	none
Cc1cc(C)c(C)c(S(=O)(=O)N[C@@H](C)C(=O)OCC(=O)NC2CCCC(C)C2C)c1C (stereo not given in full)	none (no result: PolyA inhibitor)
COc1ccc(Cl)cc1N=Cc1c(O)c2ccccc2oc1=O	proCasp7 act 41.7 | PC3 D3A act inactive | Procasp7 act inactive
Clc1ccc(-c2nnc(-c3ccccc3)c(-c3ccccc3)n2)cc1	none
COC(=O)c1cccc(N(CC(=O)NC2CCCC2)C(=O)CCC(=O)Nc2cc(C)on2)c1	proCasp7 act 57.2 | PC3 D3A act inactive | Procasp7 act inactive
NC(=O)C1CCN(c2nc(-c3ccccc3C(F)(F)F)cs2)CC1	none (no result: PolyA inhibitor)
COc1ccc(C2CC(c3ccccc3)=NN2c2ccc(S(N)(=O)=O)cc2)cc1OC (stereo not given)	proCasp7 act 25.8 | PC3 D3A act inactive | Procasp7 act inactive
CCN1C(=O)N/C(=C/c2ccc(Sc3ccc(C)cc3)o2)C1=O	procasp3 activ 37.8, proCasp7 act 70.5 | PC3 D3A act inactive | Procasp7 act inactive
COc1ccc(C(=O)N/N=C/c2ccc(N(C)c3ccccc3)cc2)cc1	procasp3 activ 41.0, proCasp7 act 43.6 | PC3 D3A act inactive | Procasp7 act inactive
c1nc(NCc2ccc3c(c2)OCO3)c2cc(-c3ccoc3)ccc2n1	none (no result: PolyA inhibitor)
CN(C)c1ccc(CNC(=O)CCS(=O)(=O)c2ccc3c(c2)n(C)c(=O)c(=O)n3C)cc1	PolyA inhibitor inconclusive
NS(=O)(=O)c1ccc(N2N=C(c3ccccc3)CC2c2cccc(F)c2)cc1 (stereo not given)	procasp3 activ 39.5, proCasp7 act 67.4 | PC3 D3A act inactive | Procasp7 act inactive
CC(C)N(CCNC(=O)c1ccc(CS(=O)(=O)c2c(Cl)cccc2Cl)o1)Cc1ccccc1	none
COc1cccc(C(=O)Nc2cccc(SC)c2)c1	none
Cc1onc(-c2ccccc2Cl)c1C(=O)Nc1cccc(S(=O)(=O)NC2=NCCC2)c1	none
CCOC(=O)c1ccc2nc(Nc3nc4ccc(F)cc4s3)sc2c1	proCasp7 act 30.6 | PC3 D3A act inactive | Procasp7 act inactive
